Reference: ChEMBL document CHEMBL3351655, “Scaffold decoration at positions 5 and 8 of 1,2,4-triazolo[1,5-c]pyrimidines to explore the antagonist profiling on adenosine receptors: a preliminary structure-activity relationship study” (J Med Chem, 2014)
pKi: −log10 of the molar value.

Legend:
Adenosine receptor A1 = target: T1, Adenosine receptor A1 (Homo sapiens, UniProt P30542); assay: Displacement of [3H]CCPA from human adenosine A1 receptor expressed in CHO cells; assay type: cell-based
T1 sequence (P30542 whole entry): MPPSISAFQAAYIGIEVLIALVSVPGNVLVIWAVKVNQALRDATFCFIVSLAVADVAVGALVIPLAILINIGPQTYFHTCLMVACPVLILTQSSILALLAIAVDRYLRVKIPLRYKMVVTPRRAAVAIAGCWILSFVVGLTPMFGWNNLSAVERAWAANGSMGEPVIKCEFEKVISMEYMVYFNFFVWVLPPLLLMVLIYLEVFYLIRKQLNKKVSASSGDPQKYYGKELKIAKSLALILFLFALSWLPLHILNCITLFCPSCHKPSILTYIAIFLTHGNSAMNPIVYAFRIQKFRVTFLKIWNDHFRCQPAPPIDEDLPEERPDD
Outline: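 Stably transfected CHO cells were homogenised and spun at 1000g to remove nuclei and fragments. Membranes were then pelleted at 100 000g, resuspended in binding buffer, frozen in liquid nitrogen and stored. Radioligand was [³H]CCPA, with nonspecific binding defined by 1 mM theophylline.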

CHO [1] = assay: Selectivity ratio of Ki for human adenosine A2A receptor expressed in CHO cells to Ki for human adenosine A3 receptor expressed in CHO cells; assay type: cell-based
Adenosine receptor A2a = Adenosine receptor A2a (Homo sapiens, UniProt P29274); assay: Displacement of [3H]NECA from human adenosine A2A receptor expressed in CHO cells; assay type: cell-based
Chain of Adenosine receptor A2a (P29274 whole entry): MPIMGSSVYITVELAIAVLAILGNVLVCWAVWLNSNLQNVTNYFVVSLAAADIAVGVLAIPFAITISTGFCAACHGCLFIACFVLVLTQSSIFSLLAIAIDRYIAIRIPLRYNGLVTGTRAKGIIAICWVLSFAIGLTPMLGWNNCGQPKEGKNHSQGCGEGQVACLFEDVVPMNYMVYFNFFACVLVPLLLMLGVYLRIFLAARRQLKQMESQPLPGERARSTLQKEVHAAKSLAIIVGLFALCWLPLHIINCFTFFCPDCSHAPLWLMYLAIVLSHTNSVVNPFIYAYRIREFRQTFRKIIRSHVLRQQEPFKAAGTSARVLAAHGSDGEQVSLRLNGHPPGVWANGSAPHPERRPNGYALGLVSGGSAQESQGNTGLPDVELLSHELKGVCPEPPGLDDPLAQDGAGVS

Adenosine receptor A3 = target: T2, Adenosine receptor A3 (Homo sapiens, UniProt P0DMS8); assay: Displacement of [3H]NECA from human adenosine A3 receptor expressed in CHO cells; assay type: cell-based
T2 sequence (P0DMS8 whole entry): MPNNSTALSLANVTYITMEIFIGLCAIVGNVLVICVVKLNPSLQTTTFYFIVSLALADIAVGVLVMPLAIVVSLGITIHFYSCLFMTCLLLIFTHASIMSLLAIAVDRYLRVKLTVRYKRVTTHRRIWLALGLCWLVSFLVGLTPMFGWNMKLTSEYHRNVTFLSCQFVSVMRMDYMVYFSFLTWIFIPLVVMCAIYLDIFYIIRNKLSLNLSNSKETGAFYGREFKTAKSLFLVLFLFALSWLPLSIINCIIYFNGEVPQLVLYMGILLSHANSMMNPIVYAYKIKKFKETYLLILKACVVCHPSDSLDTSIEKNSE
Outline: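 Radioligand [³H]NECA was used on membranes from stably transfected CHO cells, prepared by a 1000g clearing spin then pelleting at 100 000g. Pellets were resuspended in binding buffer, frozen in liquid nitrogen and stored. Nonspecific binding was defined with 100 μM R-PIA.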

[2] = target: Adenosine receptors; A1 & A3 (Homo sapiens) (UniProt P30542+P0DMS8); assay: Selectivity ratio of Ki for human adenosine A1 receptor expressed in CHO cells to Ki for human adenosine A3 receptor expressed in CHO cells; assay type: cell-based
CHO [3] = assay: Selectivity ratio of Ki for human adenosine A1 receptor expressed in CHO cells to Ki for human adenosine A2A receptor expressed in CHO cells; assay type: cell-based
Adenosine receptor A2b = target: T3, Adenosine receptor A2b (Homo sapiens, UniProt P29275); assay: Antagonist activity at human adenosine A2B receptor expressed in CHO cells assessed as inhibition of NECA-stimulated adenylyl cyclase activity; assay type: functional, cell-based
T3 sequence (P29275 whole entry): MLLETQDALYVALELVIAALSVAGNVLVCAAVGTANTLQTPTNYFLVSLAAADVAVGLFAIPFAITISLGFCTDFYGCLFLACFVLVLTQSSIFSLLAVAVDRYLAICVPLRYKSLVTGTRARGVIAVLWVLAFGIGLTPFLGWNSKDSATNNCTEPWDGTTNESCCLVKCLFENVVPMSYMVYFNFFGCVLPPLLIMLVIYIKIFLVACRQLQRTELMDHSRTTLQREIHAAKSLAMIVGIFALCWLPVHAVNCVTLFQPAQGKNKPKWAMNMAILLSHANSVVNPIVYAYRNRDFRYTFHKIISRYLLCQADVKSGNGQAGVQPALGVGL
Outline: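 Membranes from stably transfected CHO cells, made with a single high-speed centrifugation of the homogenate. Incubated 20 min with about 150 000 cpm [α-³²P]ATP, in a mixture without EGTA and NaCl. IC50 for concentration-dependent inhibition of NECA-stimulated adenylyl cyclase was fitted with the Hill equation and converted to Ki by Cheng–Prusoff.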

Row | SMILES | pKi (Adenosine receptor A1) | Ratio Ki (CHO [1]) | pKi (Adenosine receptor A2a) | pKi (Adenosine receptor A3) | Ratio Ki [2] | Ratio Ki (CHO [3]) | pKi (Adenosine receptor A2b)
1 | CCOC(=O)c1cnc(NC2CC2)n2nc(-c3ccco3)nc12 | 7.22 | 3.93 | 7.43 | 8.02 | 6.38 | 1.62 | 5.65
2 | O=C(Nc1ncc(C(=O)NCCc2ccccc2)c2nc(-c3ccco3)nn12)NC1CCCCC1 | < 4.00 | 0.18 | 6.11 | 5.37 | > 23.7 | > 129 | < 4.52
3 | CCCCC(CC)CNc1ncc(C(=O)OCC)c2nc(-c3ccco3)nn12 (stereo unspecified) | 5.94 | 5.47 | 6.67 | 7.41 | 29.3 | 5.35 | < 5.00
4 | CCCCCNc1ncc(C(=O)O)c2nc(-c3ccco3)nn12 | 4.98 | 1.02 | 4.57 | 4.58 | 0.39 | 0.39 | < 5.00
5 | CCOC(=O)c1cnc(NC(=O)Cc2ccccc2)n2nc(-c3ccco3)nc12 | < 4.00 | 16.5 | 4.37 | 5.59 | > 38.6 | > 2.34 | < 4.52
6 | CNc1ncc(C(=O)O)c2nc(-c3ccco3)nn12 | < 4.00 | > 6.29 | < 4.00 | 4.80 | > 6.29 |  | < 5.00
7 | CCOC(=O)c1cnc(NCc2ccc(OC)cc2)n2nc(-c3ccco3)nc12 | 5.90 | 2.46 | 6.85 | 7.24 | 21.7 | 8.8 | 5.32
8 | CCCCCNc1ncc(C(=O)OCC)c2nc(-c3ccco3)nn12 | 6.21 | 4.43 | 7.30 | 7.95 | 54.2 | 12.2 | < 5.00
9 | CCOC(=O)c1cnc(NCc2ccc(C)cc2)n2nc(-c3ccco3)nc12 | 5.87 | 2.17 | 6.91 | 7.25 | 23.9 | 11 | 5.00
10 | O=C(O)c1cnc(NC(c2ccccc2)c2ccccc2)n2nc(-c3ccco3)nc12 | 5.61 | > 48 | < 4.00 | 5.68 | 1.18 | < 0.02 | < 4.52
11 | COc1ccc(CNc2ncc(C(=O)O)c3nc(-c4ccco4)nn23)cc1 | 5.24 | 2.25 | 4.91 | 5.26 | 1.04 | 0.46 | < 4.52
12 | CCOC(=O)c1cnc(NC2CCC2)n2nc(-c3ccco3)nc12 | 7.12 | 2.47 | 7.54 | 7.93 | 6.42 | 2.6 | < 5.52
13 | COc1ccc(CNc2ncc(C(=O)O)c3nc(-c4ccco4)nn23)cc1OC | 6.02 | 33.4 | 5.27 | 6.80 | 6.02 |  | < 4.52
14 | Cc1ccc(CNc2ncc(C(=O)O)c3nc(-c4ccco4)nn23)cc1 | 5.56 | 1.58 | 5.92 | 6.12 | 3.63 | 2.29 | < 5.00
15 | O=C(O)c1cnc(NCc2ccc(Cl)cc2)n2nc(-c3ccco3)nc12 | < 4.00 | > 8.62 | < 4.00 | 4.94 | > 8.62 |  | < 4.52
16 | CCOC(=O)c1cnc(NN2CCOCC2)n2nc(-c3ccco3)nc12 | < 4.00 |  | < 4.00 | < 4.52 |  |  | < 5.00
